Measured values from ChEMBL document CHEMBL3407477, “Synthesis and biological evaluation of compact, conformationally constrained bifunctional opioid agonist - neurokinin-1 antagonist peptidomimetics” (Eur J Med Chem, 2015).
pIC50, pKi: −log10 of the molar value. The source made the active and inactive calls.

Assays:
[1] = target: Mu-type opioid receptor (Rattus norvegicus, UniProt P33535); assay: Displacement of [3H]DAMGO from rat brain MOR after 2 hrs
Method in brief: (§1)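 Rat brain membranes were incubated 2 h at 0 °C with 0.72 nM [3H]DAMGO (MOR) or 0.78 nM [3H]DSLET (DOR). IC50 came from log-dose displacement curves.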

[2] = target: Delta-type opioid receptor (Rattus norvegicus, UniProt P33533); assay: Displacement of [3H]DSLET from rat brain DOR after 2 hrs; method in brief: as §1
Sequence of Delta-type opioid receptor (Rattus norvegicus, UniProt P33533) (P33533 whole entry): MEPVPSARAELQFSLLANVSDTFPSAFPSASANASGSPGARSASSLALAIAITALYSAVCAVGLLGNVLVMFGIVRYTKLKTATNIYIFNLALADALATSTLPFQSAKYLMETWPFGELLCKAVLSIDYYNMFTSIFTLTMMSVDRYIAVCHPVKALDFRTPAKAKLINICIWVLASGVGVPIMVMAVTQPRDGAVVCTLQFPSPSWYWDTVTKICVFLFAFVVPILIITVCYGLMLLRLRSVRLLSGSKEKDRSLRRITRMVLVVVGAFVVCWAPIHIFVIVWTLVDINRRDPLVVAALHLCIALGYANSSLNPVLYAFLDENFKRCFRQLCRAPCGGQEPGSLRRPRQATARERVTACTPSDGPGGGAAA

[3] = organism: Rattus norvegicus; assay: Selectivity ratio of Ki for rat brain DOR to Ki for rat brain MOR
[4] = target: T1, Substance-P receptor (Homo sapiens, UniProt P25103); assay: Antagonist activity at human NK1 receptor expressed in CHO cells by luminescence assay in presence of SP peptide; assay type: cell-based; details: read-out: pA2 (converted)
T1 sequence (P25103 whole entry): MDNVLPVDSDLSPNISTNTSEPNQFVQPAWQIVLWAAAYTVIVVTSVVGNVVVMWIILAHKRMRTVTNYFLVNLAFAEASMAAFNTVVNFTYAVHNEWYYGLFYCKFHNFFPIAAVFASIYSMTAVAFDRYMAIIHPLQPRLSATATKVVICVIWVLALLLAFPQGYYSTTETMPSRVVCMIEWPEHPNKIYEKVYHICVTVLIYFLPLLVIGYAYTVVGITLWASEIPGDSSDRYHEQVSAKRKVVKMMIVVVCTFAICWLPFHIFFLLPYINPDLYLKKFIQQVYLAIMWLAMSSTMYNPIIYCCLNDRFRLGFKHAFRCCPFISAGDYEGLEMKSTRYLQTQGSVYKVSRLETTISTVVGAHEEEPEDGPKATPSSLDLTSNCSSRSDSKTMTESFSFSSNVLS

[5] = target: T1, Substance-P receptor; assay: Displacement of [3H]SP from human NK1 receptor expressed in CHO cells after 20 mins by liquid scintillation counting analysis; assay type: cell-based
Method in brief: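 Membranes from hNK1/CHO cells (20 µg) were incubated with 0.4 nM [3H]SP and six test concentrations in duplicate. Buffer was 50 mM Tris pH 7.4 with 5 mM MgCl2, bacitracin, bestatin, captopril and PMSF, for 20 min at 25 °C. Nonspecific binding was defined with 10 µM SP. Samples were filtered on PEI-soaked GF/B, counted by scintillation, three independent experiments. Ki by Cheng-Prusoff from nonlinear-regression IC50.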

[6] = target: Mu-type opioid receptor (Cavia porcellus, UniProt P97266); assay: Activation of MOR in guinea pig ileum; assay type: tissue-based
Sequence of Mu-type opioid receptor (Cavia porcellus, UniProt P97266) (P97266 whole entry): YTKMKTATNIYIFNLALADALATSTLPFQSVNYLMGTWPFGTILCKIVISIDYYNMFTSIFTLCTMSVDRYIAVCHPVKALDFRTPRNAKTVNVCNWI
Method in brief: (§2)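 Isolated guinea pig ileum (MOR) and mouse vas deferens (DOR) bioassays. A [Leu5]enkephalin standard dose-response curve was run on each tissue preparation, and test IC50 values were normalized to it. Values are means of 3-4 experiments.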

[7] = target: Delta-type opioid receptor (Mus musculus, UniProt P32300); assay: Activation of DOR in mouse vas deferens; method in brief: as §2
Sequence of Delta-type opioid receptor (Mus musculus, UniProt P32300) (P32300 whole entry): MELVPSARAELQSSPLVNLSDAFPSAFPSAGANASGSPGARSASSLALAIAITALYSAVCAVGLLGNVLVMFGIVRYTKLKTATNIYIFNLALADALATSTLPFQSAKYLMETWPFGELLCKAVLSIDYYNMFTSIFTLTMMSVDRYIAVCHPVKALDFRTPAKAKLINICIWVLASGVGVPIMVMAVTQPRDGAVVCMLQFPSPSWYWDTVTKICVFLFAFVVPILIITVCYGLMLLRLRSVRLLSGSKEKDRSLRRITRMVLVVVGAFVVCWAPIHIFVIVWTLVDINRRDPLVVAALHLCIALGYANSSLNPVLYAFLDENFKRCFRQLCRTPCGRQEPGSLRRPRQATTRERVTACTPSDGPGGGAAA

[8] = organism: Rattus norvegicus; assay: Antinociceptive activity in Wistar rat at 1 to 50 nmol, it after 30 mins by tail flick test; assay type: functional, organism-based
Method in brief: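 Male Wistar rats (250-300 g), naive, with chronic i.t. catheters inserted through the atlanto-occipital membrane to L4-L6 under pentobarbital anaesthesia. Tested on day 7 after implantation. Drug in water for injection was given as a single 5 µl i.t. injection, then 10 µl flush. Tail-flick (light-bulb heat at two-thirds tail length, 9 s cut-off) was read 30 min post-dose. Values are %MPE vs baseline; 7-12 rats/group; ANOVA/Bonferroni.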

[9] = tested on: Rattus norvegicus; assay: Antinociceptive activity in Wistar rat up to 1.21 umol/kg, iv after 30 mins by tail flick test; assay type: functional, organism-based
[10] = tested on: Rattus norvegicus; assay: Toxicity in Wistar rat assessed as seizures at 9.5 nmol, iv; assay type: organism-based; details: in vivo
[11] = tested on: Rattus norvegicus; assay: Toxicity in Wistar rat assessed as death at 9.5 nmol, iv; assay type: organism-based; details: in vivo
[12] = organism: Rattus norvegicus; assay: Antiallodynic effect in Wistar rat chronic constriction injury model at 0.1 to 1 nmol, it measured 7 days post CCI challenge by Von Frey test; assay type: functional, organism-based
Method in brief: (§3)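 Male Wistar rats (300-350 g) with i.t. catheters (L4-L6) had CCI made by four loose silk ligatures on the right sciatic nerve. On day 7 they received a single i.t. dose in water for injection. Mechanical allodynia was measured 30 min later with an automatic von Frey device (0.5-26 g) on the midplantar hind paw. Data are %MPE, 6-12 rats/group, ANOVA with Bonferroni.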

[13] = organism: Rattus norvegicus; assay: Reduction of hyperalgesia in Wistar rat chronic constriction injury model at 1 nmol, it measured 7 days post CCI challenge by cold plate test; assay type: functional, organism-based
Method in brief: (§4)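 In catheterized male Wistar rats with sciatic CCI, a single i.t. dose in water for injection was given on day 7. Thermal hyperalgesia was measured 30 min later as latency to hind-paw shake on a 5 °C cold plate. Data are %MPE, 6-12 rats/group, ANOVA with Bonferroni.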

[14] = target: Mu-type opioid receptor (Cavia porcellus) (UniProt P97266); assay: Partial agonist activity at MOR in guinea pig ileum; assay type: tissue-based; method in brief: as §2
Sequence of Mu-type opioid receptor (Cavia porcellus) (P97266 whole entry): as the sequence (P97266 whole entry) above

[15] = target: Mu-type opioid receptor (Cavia porcellus) (UniProt P97266); assay: Antagonist activity at MOR in guinea pig ileum; assay type: tissue-based
[16] = organism: Rattus norvegicus; assay: Antinociceptive activity in Wistar rat at 0.001 to 0.1 nmol, it after 30 mins to 2 hrs by tail flick test; assay type: functional, organism-based
[17] = tested on: Mus musculus; assay: Antinociceptive activity in C57Bl6 mouse at 1.21 umol/kg, iv after 30 mins by tail flick test; assay type: functional, organism-based
Method in brief: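 Male C57Bl6 mice (25-28 g) received a single i.v. dose dissolved in saline or water for injection. Radiant-heat tail-flick latency was measured at 5, 15, 30, 60, 120 and 180 min, with a 7 s cut-off. Data are %MPE, 6-8 mice/group.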

[18] = organism: Rattus norvegicus; assay: Antiallodynic effect in Wistar rat chronic constriction injury model at 0.001 to 1 nmol, it measured 7 days post CCI challenge by Von Frey test; assay type: functional, organism-based; method in brief: as §3
[19] = organism: Rattus norvegicus; assay: Toxicity in Wistar rat chronic constriction injury model at 1 nmol, it measured 7 days post CCI challenge; assay type: organism-based; details: in vivo, icv_or_intrathecal, 168 h
[20] = organism: Rattus norvegicus; assay: Antinociceptive activity in Wistar rat at 0.1 nmol, it after 30 mins by tail flick test; assay type: functional
Method in brief: (§5)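 Naive male Wistar rats (250-300 g) with i.t. catheters received a single i.t. injection in water for injection (5 µl plus 10 µl flush), 7 days after catheter implantation. Tail-flick latency to a light-bulb heat stimulus at two-thirds of tail length was read 30 min post-dose (timepoints up to 180 min), with a 9 s cut-off. Data are %MPE = (TL-BL)/(cut-off-BL)×100, 7-12 rats/group, ANOVA with Bonferroni.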

[21] = organism: Rattus norvegicus; assay: Antiallodynic effect in Wistar rat chronic constriction injury model at 0.35 to 35 nmol, it measured 7 days post CCI challenge by Von Frey test; assay type: functional, organism-based; method in brief: as §3
[22] = tested on: Rattus norvegicus; assay: Antinociceptive activity in it dosed Wistar rat after 30 mins by tail flick test; assay type: functional; method in brief: as §5
[23] = tested on: Rattus norvegicus; assay: Antiallodynic effect in it dosed Wistar rat measured 7 days post CCI challenge by Von Frey test; assay type: functional; method in brief: as §3
[24] = tested on: Rattus norvegicus; assay: Reduction of hyperalgesia in it dosed Wistar rat measured 7 days post CCI challenge by cold plate test; assay type: functional; method in brief: as §4
[25] = tested on: Rattus norvegicus; assay: Antiallodynic effect in Wistar rat chronic constriction injury model assessed as tolerance to neuropathic pain at 3.5 nmol, it qd for 6 days administered from 7 days post CCI challenge to day 13 by Von Frey test; assay type: functional, organism-based
Method in brief: (§6)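 CCI Wistar rats received once-daily i.t. injections (morphine 3.5 nmol, hybrids 1 nmol, in water for injection) from day 7 to day 13 after CCI. Von Frey and 5 °C cold plate tests were run 30 min after each dose. Data are %MPE and AUC, 12-16 rats/group, ANOVA with Bonferroni.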

[26] = tested on: Rattus norvegicus; assay: Antiallodynic effect in Wistar rat chronic constriction injury model assessed as tolerance to neuropathic pain at 3.5 nmol, it qd for 6 days administered from 7 days post CCI challenge to day 13 by cold plate test; assay type: functional, organism-based; method in brief: as §6
[27] = tested on: Rattus norvegicus; assay: (§7) Antiallodynic effect in Wistar rat chronic constriction injury model assessed as cross tolerance developement pretreated with H-Dmt-D-Arg-Aba-Gly-NMe-3',5'-(CF3)2-Bn at 1 nmol, it qd for 6 days administered from 7 days post CCI challenge to day 13 measured 30 mins post morphine challenge by Von frey test; assay type: functional, organism-based
Method in brief: (§8)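 CCI Wistar rats were made tolerant by 6 days of once-daily i.t. dosing (morphine 3.5 nmol or hybrid 1 nmol). On day 13 they received a single i.t. challenge (morphine 3.5 nmol or hybrid 1 nmol) against repeated-vehicle controls. Von Frey and cold plate tests were run 30 min later. Data are %MPE, 6-8 rats/group, ANOVA with Bonferroni.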

[28] = tested on: Rattus norvegicus; assay: Antiallodynic effect in Wistar rat chronic constriction injury model assessed as cross tolerance developement pretreated with H-Dmt-D-Arg-Aba-beta-Ala-NMe-Bn at 1 nmol, it qd for 6 days administered from 7 days post CCI challenge to day 13 measured 30 mins post morphine challenge by Von Frey test; assay type: functional, organism-based; method in brief: as §8
[29] = tested on: Rattus norvegicus; assay: as §7, with “cold plate” for “Von frey”; assay type: functional, organism-based; method in brief: as §8
[30] = tested on: Rattus norvegicus; assay: Antiallodynic effect in Wistar rat chronic constriction injury model assessed as cross tolerance developement pretreated with H-Dmt-D-Arg-Aba-beta-Ala-NMe-Bn at 1 nmol, it qd for 6 days administered from 7 days post CCI challenge to day 13 measured 30 mins post morphine challenge by cold plate test; assay type: functional, organism-based; method in brief: as §8

Sequence of Mu-type opioid receptor (Rattus norvegicus, UniProt P33535) (P33535 whole entry): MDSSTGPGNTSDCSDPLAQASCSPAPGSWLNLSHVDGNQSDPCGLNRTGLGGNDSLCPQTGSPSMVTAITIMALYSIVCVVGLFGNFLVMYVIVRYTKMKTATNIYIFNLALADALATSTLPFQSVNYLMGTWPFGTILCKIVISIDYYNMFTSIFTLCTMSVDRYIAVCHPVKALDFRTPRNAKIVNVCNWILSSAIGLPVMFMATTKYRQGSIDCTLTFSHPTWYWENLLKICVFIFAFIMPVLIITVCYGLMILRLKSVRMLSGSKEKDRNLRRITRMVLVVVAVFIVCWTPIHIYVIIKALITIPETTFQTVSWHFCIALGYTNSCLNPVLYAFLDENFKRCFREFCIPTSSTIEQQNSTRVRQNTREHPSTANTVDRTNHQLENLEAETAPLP

`Cc1cc(O)cc(C)c1C[C@H](N)C(=O)N[C@H](CCCNC(=N)N)C(=O)N[C@H]1Cc2ccccc2CN(CCC(=O)N(C)Cc2cc(C(F)(F)F)cc(C(F)(F)F)c2)C1=O` gave a pKi [1] of 10.10, a pKi [2] of 8.67 and a Ratio Ki [3] of 25.3. The Kb [4] was 912 nM, the pKi [5] was 7.22 and the pIC50 [6] was 7.95. The pIC50 [7] was 8.21.

In the case of `CC(=O)N[C@H]1Cc2ccccc2CN(CC(=O)N(C)Cc2cc(C(F)(F)F)cc(C(F)(F)F)c2)C1=O`, the Activity [8] was “Active”, the Activity [9] was “inactive” and the Activity [10] was “Toxic”. The Activity [11] was “Toxic”, the Activity [12] was “Active” and the Activity [13] was “Active”.

Compound `Cc1cc(O)cc(C)c1C[C@H](N)C(=O)N[C@H](CCCNC(=N)N)C(=O)N[C@H]1Cc2ccccc2CN(CC(=O)N(Cc2cc(C(F)(F)F)cc(C(F)(F)F)c2)CC(C)C)C1=O` has a pKi [5] of 7.46, an Activity [14] of 19.7 nM and a Ke [15] of 12.7 nM. The pIC50 [7] was 7.84.

`Cc1cc(O)cc(C)c1C[C@H](N)C(=O)N[C@H](CCCNC(N)=O)C(=O)N[C@H]1Cc2ccccc2CN(CCC(=O)N(C)Cc2cc(C(F)(F)F)cc(C(F)(F)F)c2)C1=O` gave a pKi [1] of 9.43, a pKi [2] of 9.26 and a Ratio Ki [3] of 1.5. It also gave a Kb [4] of 537 nM, a pKi [5] of 7.46 and a pIC50 [6] of 8.69. The pIC50 [7] was 8.97.

`Cc1cc(O)cc(C)c1C[C@H](N)C(=O)N[C@H](CCCNC(=N)N)C(=O)N[C@H]1Cc2ccccc2CN(CCC(N)=O)C1=O` was tested, and the Ratio Ki [3] was 12.7, the Activity [16] was “Active” and the Activity [17] was “Active”. The Activity [18] was “Active”, the Activity [19] was “Toxic” and the Activity [13] was “Active”. The MPE [20] was 99.7%.

`Cc1cc(O)cc(C)c1C[C@H](N)C(=O)N[C@H](CCCN=C(N)N)C(=O)N[C@H]1Cc2ccccc2CN(CC(N)=O)C1=O` was tested, and the Activity [19] was “Toxic”.

In the case of `CN1CC[C@]23c4c5ccc(O)c4O[C@H]2[C@@H](O)C=C[C@H]3[C@H]1C5` [MORPHINE], the Activity [21] was “Active”, the Activity [13] was “Active” and the ED50 [22] was 0.49 nmol. The ED50 [23] was 6.25 nmol, the ED50 [24] was 377 nmol and the Activity [25] was “Active”. For the same compound, the Activity [26] was “Active”, the Activity [27] was “inactive” and the Activity [28] was “inactive”. For the same compound, the Activity [29] was “inactive” and the Activity [30] was “inactive”.
